ChEMBL document CHEMBL1147092, “Pharmacokinetic/pharmacodynamic factors influencing emergence of resistance to linezolid in an in vitro model” (Antimicrob Agents Chemother, 2007)
Converted amounts (≈) assume the structure as drawn.

How the values were obtained:
Staphylococcus aureus [1] = assay: Bactericidal activity against vancomycin-intermediate Staphylococcus aureus Mu50 assessed as reduction of CFU using in vitro PK/PD model with human dosage regimen 120 mg every 12 hrs after 24 hrs; type: functional
Summary of the method: (§1)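 Flow-through central chamber of BHI broth at 37°C, with pumped clearance set for a 5-h half-life (volume of distribution 290 ml). Exponential-phase inoculum was 10^6 CFU/ml, in duplicate, with growth controls. Samples taken 0–72 h were diluted in saline, plated on nutrient agar and incubated 37°C for 24 h; quantification limit 50 CFU/ml. Drug levels were checked by HPLC. Reduction is the log10 CFU/ml fall.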

Staphylococcus aureus [2] = assay: Antibacterial activity against methicillin-resistant Staphylococcus aureus ATCC 43300 using in vitro PK/PD model with 120 mg/24 hr continuous infusion simulated regimen after 72 hrs; type: functional; conditions: ATCC 43300, 72 h
Staphylococcus aureus [3] = assay: Bactericidal activity against methicillin-resistant Staphylococcus aureus ATCC 43300 assessed as reduction of CFU using in vitro PK/PD model with human dosage regimen 600 mg every 12 hrs after 24 hrs; type: functional; summary of the method: as §1
Staphylococcus aureus [4] = assay: Antibacterial activity against heteroresistant vancomycin-intermediate Staphylococcus aureus Mu3 using in vitro PK/PD model with 120 mg/24 hr continuous infusion simulated regimen after 72 hrs; type: functional; conditions: Mu3, 72 h
Enterococcus faecium [5] = assay: Bactericidal activity against vancomycin-resistant Enterococcus faecium ATCC 700221 assessed as reduction of CFU using in vitro PK/PD model with human dosage regimen 600 mg every 12 hrs at 24 hrs; type: functional; summary of the method: as §1
Enterococcus faecium [6] = assay: Bactericidal activity against vancomycin-resistant Enterococcus faecium ATCC 700221 assessed as reduction of CFU using in vitro PK/PD model with 120 mg/24 hr continuous infusion simulated regimen after 48 hrs; type: functional; summary of the method: as §1
Staphylococcus aureus [7] = assay: Bactericidal activity against vancomycin-intermediate Staphylococcus aureus Mu50 assessed as reduction of CFU using in vitro PK/PD model with human dosage regimen 600 mg every 12 hrs after 24 hrs; type: functional
Summary of the method: (§2)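 Flow-through in vitro PK/PD model in BHI broth at 37°C, 5-h half-life (Vd 290 ml); exponential-phase inoculum 10^6 CFU/ml, duplicates with growth controls. […] Viable counts by saline dilution, plating on nutrient agar, 37°C 24 h; bactericidal = >3-log10 CFU/ml drop.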

Enterococcus faecium [8] = assay: Area under population analysis profile for vancomycin-resistant Enterococcus faecium ATCC 700221 using in vitro PK/PD model relative to growth control with 120 mg/24 hrs continuous infusion regimen after 72 hrs; type: functional
Summary of the method: (§3)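 Bacteria recovered after 72 h of a 2.0-μg/ml continuous infusion in a flow-through BHI model (duplicates). 50 μl of a 0.5 McFarland suspension or dilutions were spiral-plated on BHI agar with linezolid 0–5 μg/ml and incubated 35°C for 48 h; counting limit 20 CFU/ml. Area under the log10 CFU/ml vs concentration curve (trapezoidal) is compared with the 72-h growth control.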

Staphylococcus aureus [9] = assay: Bactericidal activity against heteroresistant vancomycin-intermediate Staphylococcus aureus Mu3 assessed as reduction of CFU using in vitro PK/PD model with human dosage regimen 600 mg every 12 hrs after 24 hrs; type: functional; summary of the method: as §1
[10] = Half life for simulated intermittent-dosage regimen at 120 mg every 12 hrs using in vitro PK/PD model
Staphylococcus aureus [11] = assay: Area under population analysis profile for heteroresistant vancomycin-intermediate Staphylococcus aureus Mu3 using in vitro PK/PD model relative to growth control with 120 mg/24 hrs continuous infusion regimen after 72 hrs; type: functional; summary of the method: as §3
Staphylococcus aureus [12] = assay: Bactericidal activity against vancomycin-intermediate Staphylococcus aureus Mu50 assessed as reduction of CFU using in vitro PK/PD model with 120 mg/24 hr continuous infusion simulated regimen after 48 hrs; type: functional; summary of the method: as §2
Enterococcus faecium [13] = assay: Antibacterial activity against vancomycin-resistant Enterococcus faecium ATCC 700221 by microdilution method; type: functional
Summary of the method: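 Standard broth microdilution in cation-adjusted Mueller-Hinton broth, run in four replicates at baseline. Before testing, the strain was held at −80°C in tryptone soy broth with 20% glycerol and subcultured on horse blood agar for 24 h at 35°C.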

Staphylococcus aureus [14] = assay: Area under population analysis profile for vancomycin-intermediate Staphylococcus aureus Mu50 using in vitro PK/PD model relative to growth control with 120 mg/24 hrs continuous infusion regimen after 72 hrs; type: functional
Staphylococcus aureus [15] = assay: Area under population analysis profile for methicillin-resistant Staphylococcus aureus using in vitro PK/PD model relative to growth control with 120 mg/24 hrs continuous infusion regimen after 72 hrs; type: functional; summary of the method: as §3
[16] = Half life for simulated intermittent-dosage regimen at 600 mg every 12 hrs using in vitro PK/PD model

## CC(=O)NC[C@H]1CN(c2ccc(N3CCOCC3)c(F)c2)C(=O)O1 [LINEZOLID]
Staphylococcus aureus [1]
  log10CFU/ml: >3
Staphylococcus aureus [2]
  MIC: ≥ 8 µg/mL
Staphylococcus aureus [3]
  log10CFU/ml: 3.9
Staphylococcus aureus [4]
  MIC: ≥ 8 µg/mL
Enterococcus faecium [5]
  log10CFU/ml: 3.8
Enterococcus faecium [6]
  log10CFU/ml: >3
Staphylococcus aureus [7]
  log10CFU/ml: 3.3
Enterococcus faecium [8]
  AUPAP: 40%
Staphylococcus aureus [9]
  log10CFU/ml: 3.1
[10]
  half-life at 12 h: 5.32 h
Staphylococcus aureus [11]
  AUPAP: 70.2%
Staphylococcus aureus [12]
  log10CFU/ml: >3
Enterococcus faecium [13]
  MIC: 2 µg/mL (≈ 5.93 µM)
Staphylococcus aureus [14]
  AUPAP: 90.2%
Staphylococcus aureus [15]
  AUPAP: 178%
[16]
  half-life at 12 h: 5.32 h
